Experimental findings from ChEMBL document CHEMBL1165965, “Synthesis and structure-activity relationships of 1,2,3,4-tetrahydropyrido[2,3-b]pyrazines as potent and selective inhibitors of the anaplastic lymphoma kinase” (Bioorg Med Chem, 2010) are described below.

Bounds are passed on as bounds.

For experiment [1], the target named is T1, Serine/threonine-protein kinase RIO3 (Homo sapiens) (UniProt O14730).
T1 sequence (whole entry): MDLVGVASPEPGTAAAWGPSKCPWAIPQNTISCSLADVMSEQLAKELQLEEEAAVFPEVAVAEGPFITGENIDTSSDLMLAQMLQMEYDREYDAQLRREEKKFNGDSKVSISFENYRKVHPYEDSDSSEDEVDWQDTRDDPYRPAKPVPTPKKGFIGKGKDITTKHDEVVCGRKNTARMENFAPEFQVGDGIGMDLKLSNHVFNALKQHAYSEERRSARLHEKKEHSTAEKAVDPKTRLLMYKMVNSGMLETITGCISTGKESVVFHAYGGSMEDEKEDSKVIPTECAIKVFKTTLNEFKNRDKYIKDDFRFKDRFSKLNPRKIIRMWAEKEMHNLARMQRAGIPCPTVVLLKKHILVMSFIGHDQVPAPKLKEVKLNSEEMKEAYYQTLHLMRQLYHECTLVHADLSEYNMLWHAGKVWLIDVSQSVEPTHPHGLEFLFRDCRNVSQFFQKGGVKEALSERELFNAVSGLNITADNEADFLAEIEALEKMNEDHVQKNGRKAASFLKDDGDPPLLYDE
The experiment can be described thus: Inhibition of RIOK3 at 1 uM.

For experiment [2], the system named is Mast/stem cell growth factor receptor Kit (Homo sapiens), P10721 [D816V]. The experiment in a line: Inhibition of KIT D816V mutant at 1 uM. The method in brief:
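Single-concentration screen on the Ambit KINOMEscan platform, run against a panel of 250–400 kinases. Per-kinase inhibition was also summarized as S(90), the fraction of kinases inhibited by more than 90%.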

The target in experiment [3] is BMP-2-inducible protein kinase (Homo sapiens) (UniProt Q9NSY1). The experiment can be described thus: Inhibition of BIKE at 1 uM. The method in brief:
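Ambit KINOMEscan screen at a single concentration across a 250–400 kinase panel, recorded as percent inhibition. Selectivity was expressed as S(90), the fraction of kinases inhibited >90%.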

Experiment [4] concerns the target T2, cAMP-dependent protein kinase catalytic subunit PRKX (Homo sapiens) (UniProt P51817).
T2 sequence (whole entry): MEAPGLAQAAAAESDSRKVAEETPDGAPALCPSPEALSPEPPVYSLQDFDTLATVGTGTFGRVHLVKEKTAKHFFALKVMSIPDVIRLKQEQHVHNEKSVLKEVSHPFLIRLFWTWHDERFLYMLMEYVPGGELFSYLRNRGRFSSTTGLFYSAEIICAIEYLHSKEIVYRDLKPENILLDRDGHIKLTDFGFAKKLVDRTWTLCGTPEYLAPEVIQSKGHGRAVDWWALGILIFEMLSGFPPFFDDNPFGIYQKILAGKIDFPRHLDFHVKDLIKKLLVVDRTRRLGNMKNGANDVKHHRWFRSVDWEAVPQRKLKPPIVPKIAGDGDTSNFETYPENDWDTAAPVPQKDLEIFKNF
The experiment can be described thus: Inhibition of PRKX at 1 uM.

Experiment [5] deals with MAP kinase-activated protein kinase 2 (Homo sapiens) (UniProt P49137). The experiment in a line: Inhibition of MAPKAPK2 at 1 uM.
The target of experiment [6] is T3, Serine/threonine-protein kinase 36 (Homo sapiens) (UniProt Q9NRP7).
T3 sequence (whole entry): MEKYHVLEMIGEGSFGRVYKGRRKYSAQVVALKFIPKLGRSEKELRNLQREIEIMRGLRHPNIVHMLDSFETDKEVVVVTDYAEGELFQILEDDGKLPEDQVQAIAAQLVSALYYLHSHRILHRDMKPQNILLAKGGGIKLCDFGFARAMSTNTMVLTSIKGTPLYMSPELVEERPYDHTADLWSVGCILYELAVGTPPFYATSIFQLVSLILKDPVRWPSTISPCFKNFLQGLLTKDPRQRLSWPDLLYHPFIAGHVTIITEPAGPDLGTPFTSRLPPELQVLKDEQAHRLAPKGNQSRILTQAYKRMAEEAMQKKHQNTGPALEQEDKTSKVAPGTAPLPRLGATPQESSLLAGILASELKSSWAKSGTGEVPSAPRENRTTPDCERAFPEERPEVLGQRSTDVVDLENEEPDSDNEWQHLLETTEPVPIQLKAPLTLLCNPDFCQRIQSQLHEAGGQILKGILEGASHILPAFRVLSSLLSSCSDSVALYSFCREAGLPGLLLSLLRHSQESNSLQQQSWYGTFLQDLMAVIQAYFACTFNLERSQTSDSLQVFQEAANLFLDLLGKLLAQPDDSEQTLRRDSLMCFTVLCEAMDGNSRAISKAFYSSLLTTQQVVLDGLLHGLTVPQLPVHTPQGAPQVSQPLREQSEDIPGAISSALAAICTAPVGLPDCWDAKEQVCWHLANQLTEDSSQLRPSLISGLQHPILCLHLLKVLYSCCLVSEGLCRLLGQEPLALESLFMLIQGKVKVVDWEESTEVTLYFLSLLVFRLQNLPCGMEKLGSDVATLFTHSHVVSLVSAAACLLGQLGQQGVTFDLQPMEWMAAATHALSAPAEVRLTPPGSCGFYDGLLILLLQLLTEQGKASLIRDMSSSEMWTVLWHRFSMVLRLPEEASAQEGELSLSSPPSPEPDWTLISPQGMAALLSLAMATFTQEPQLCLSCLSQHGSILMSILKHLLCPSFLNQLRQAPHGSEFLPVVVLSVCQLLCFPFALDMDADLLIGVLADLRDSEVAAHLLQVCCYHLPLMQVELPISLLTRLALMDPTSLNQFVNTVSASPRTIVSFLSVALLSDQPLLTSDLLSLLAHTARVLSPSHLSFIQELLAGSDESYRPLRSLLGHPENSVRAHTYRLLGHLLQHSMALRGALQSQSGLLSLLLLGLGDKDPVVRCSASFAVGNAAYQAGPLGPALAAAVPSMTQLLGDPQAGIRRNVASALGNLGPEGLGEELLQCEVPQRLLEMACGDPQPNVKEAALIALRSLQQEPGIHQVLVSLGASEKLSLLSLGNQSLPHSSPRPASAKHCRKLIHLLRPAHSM
The experiment can be described thus: Inhibition of STK36 at 1 uM.

Sequence of BMP-2-inducible protein kinase (Homo sapiens) (Q9NSY1 whole entry, looked up): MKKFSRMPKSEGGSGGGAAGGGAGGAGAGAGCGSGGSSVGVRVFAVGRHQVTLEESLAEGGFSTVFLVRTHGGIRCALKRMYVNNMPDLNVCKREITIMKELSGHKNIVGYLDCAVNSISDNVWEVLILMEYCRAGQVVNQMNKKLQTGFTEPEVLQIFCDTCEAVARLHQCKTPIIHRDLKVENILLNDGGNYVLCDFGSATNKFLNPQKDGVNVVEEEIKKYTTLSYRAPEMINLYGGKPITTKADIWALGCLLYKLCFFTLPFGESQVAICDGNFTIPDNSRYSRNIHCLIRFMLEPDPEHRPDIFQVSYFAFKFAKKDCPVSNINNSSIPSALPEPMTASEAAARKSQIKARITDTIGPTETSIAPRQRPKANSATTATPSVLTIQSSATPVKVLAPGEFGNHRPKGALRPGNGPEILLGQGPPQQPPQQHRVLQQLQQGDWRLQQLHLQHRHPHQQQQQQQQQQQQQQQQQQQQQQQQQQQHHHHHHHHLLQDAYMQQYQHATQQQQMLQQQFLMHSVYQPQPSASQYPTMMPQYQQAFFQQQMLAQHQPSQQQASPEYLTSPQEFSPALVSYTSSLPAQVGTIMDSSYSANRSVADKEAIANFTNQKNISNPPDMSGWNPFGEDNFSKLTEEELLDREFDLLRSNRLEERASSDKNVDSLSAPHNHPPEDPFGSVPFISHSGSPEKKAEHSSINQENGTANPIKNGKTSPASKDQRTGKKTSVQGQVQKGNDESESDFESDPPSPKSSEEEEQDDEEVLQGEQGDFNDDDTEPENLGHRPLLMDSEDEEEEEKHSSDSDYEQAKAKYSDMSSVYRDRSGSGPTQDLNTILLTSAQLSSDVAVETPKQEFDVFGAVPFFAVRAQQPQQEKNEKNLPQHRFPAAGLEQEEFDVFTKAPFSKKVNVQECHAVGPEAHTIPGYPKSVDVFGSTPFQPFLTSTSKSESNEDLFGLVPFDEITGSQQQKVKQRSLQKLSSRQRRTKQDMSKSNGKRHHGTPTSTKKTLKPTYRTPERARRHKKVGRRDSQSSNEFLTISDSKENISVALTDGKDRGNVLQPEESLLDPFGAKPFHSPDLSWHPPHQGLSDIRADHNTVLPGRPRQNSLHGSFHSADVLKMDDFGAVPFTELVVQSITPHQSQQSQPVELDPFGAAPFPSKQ
Sequence of Mast/stem cell growth factor receptor Kit (Homo sapiens), P10721 [D816V] (P10721 whole entry D816V): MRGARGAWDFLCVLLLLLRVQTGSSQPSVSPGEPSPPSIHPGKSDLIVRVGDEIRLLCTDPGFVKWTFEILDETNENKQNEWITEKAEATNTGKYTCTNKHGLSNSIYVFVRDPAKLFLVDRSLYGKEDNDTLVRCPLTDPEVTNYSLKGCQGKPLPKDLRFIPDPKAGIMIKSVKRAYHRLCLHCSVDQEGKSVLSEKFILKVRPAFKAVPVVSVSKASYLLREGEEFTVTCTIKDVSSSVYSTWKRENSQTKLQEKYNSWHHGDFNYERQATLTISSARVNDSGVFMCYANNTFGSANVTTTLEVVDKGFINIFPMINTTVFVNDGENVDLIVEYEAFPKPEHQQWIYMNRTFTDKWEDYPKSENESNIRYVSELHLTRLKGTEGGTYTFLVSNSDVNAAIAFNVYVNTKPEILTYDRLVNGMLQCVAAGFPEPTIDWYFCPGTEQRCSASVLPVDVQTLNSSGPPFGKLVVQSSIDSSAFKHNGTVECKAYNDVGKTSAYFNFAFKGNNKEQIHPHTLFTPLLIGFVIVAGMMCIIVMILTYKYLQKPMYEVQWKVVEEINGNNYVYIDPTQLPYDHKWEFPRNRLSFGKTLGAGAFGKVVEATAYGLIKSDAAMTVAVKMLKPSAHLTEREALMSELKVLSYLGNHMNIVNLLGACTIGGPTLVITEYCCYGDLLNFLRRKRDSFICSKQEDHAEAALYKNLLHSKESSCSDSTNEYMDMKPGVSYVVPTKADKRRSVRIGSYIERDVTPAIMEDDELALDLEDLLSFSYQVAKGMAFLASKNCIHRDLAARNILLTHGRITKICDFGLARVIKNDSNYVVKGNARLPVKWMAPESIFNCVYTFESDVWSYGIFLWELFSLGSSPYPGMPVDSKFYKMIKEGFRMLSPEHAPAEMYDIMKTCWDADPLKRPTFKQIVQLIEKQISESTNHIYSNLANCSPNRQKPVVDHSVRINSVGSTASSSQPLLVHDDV
Sequence of MAP kinase-activated protein kinase 2 (Homo sapiens) (P49137 whole entry, looked up): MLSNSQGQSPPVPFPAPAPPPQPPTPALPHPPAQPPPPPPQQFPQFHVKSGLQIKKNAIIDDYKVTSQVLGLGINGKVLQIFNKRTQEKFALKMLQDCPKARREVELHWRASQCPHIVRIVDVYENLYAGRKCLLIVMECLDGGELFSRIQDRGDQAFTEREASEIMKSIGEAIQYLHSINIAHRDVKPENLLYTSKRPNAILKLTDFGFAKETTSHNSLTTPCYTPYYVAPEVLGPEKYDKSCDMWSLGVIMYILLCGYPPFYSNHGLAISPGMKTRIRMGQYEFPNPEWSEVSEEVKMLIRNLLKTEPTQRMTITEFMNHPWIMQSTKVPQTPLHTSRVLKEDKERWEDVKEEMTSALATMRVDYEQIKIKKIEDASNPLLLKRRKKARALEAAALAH

For orientation: inhibition means the drop in the measured response relative to a control, in per cent. Read a high inhibition as strong suppression. `O=C(c1ccc(-c2cnc3c(c2)N(Cc2cc(Cl)ccc2C(F)(F)F)CCN3)cc1)N1CCCCC1`: the inhibition in experiment [1], in experiment [2], in experiment [3] and in experiment [4] was less than 50% in each case.
Take `CN1CCN(c2ccc(-c3cnc4c(c3)N(Cc3c(F)ccc(F)c3Cl)CCN4)cn2)CC1`: the inhibition in experiment [5], in experiment [1], in experiment [6], in experiment [2], in experiment [3] and in experiment [4] was less than 50% each time.
In the case of `COC1CCN(C(=O)c2ccc(-c3cnc4c(c3)N(Cc3cc(Cl)ccc3C(F)(F)F)CCN4)cc2)CC1`, the inhibition in experiment [1], in experiment [2], in experiment [3] and in experiment [4] was less than 50% throughout.
As for `O=C(O)c1ccc(-c2cnc3c(c2)N(Cc2cc(Cl)ccc2C(F)(F)F)CCN3)cc1`, the inhibition in experiment [1], in experiment [2], in experiment [3] and in experiment [4] was less than 50% in each case.
In the case of `FC(F)(F)c1ccc(Cl)cc1CN1CCNc2ncc(-c3ccnc(N4CCNCC4)c3)cc21`, the inhibition in experiment [5] was less than 50%; in experiment [1], less than 50%; in experiment [6], less than 50%; in experiment [2] it was 76%; in experiment [3], less than 50%; in experiment [4] it was less than 50%.
As for `CN1CCN(c2ccc(-c3cnc4c(c3)N(Cc3cc(Cl)ccc3Cl)CCN4)cn2)CC1`, the inhibition in experiment [5], in experiment [1], in experiment [6], in experiment [2], in experiment [3] and in experiment [4] was less than 50% throughout.
With `O=C(c1ccc(-c2cnc3c(c2)N(Cc2cc(Cl)ccc2C(F)(F)F)CCN3)cc1)N1CCC(N2CCCC2)CC1`, the inhibition in experiment [1] was less than 50%; in experiment [2], less than 50%; in experiment [3], 84%; in experiment [4], less than 50%.
`CN1CCN(c2ccc(-c3cnc4c(c3)N(Cc3cc(Cl)ccc3C(F)(F)F)CCN4)cn2)CC1`: the inhibition in experiment [5], in experiment [1], in experiment [6], in experiment [2], in experiment [3] and in experiment [4] was less than 50% in each case.
Regarding `CC(=O)N1CCN(c2cc(-c3cnc4c(c3)N(Cc3cc(Cl)ccc3C(F)(F)F)CCN4)ccn2)CC1`, the inhibition in experiment [5], in experiment [1], in experiment [6], in experiment [2], in experiment [3] and in experiment [4] was less than 50% in each case.
For the compound `CN1CCN(c2ccc(-c3cnc4c(c3)N(Cc3cc(F)ccc3F)CCN4)cn2)CC1`, the inhibition in experiment [5], in experiment [1], in experiment [6], in experiment [2], in experiment [3] and in experiment [4] was less than 50% each time.
